Screening results: PubChem BioAssay, Broad Institute
This is a sample that favours compounds with a hit; in the whole collection about 1.4% have one here.
CDK5 inh – blocks human CDK5/p35 kinase activity; 0.01% of 330,000 active; inhibition, % at 10 µM; Recombinant CDK5/p35, ADP-Glo luminescence, 60 min;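 active means highest replicate inhibition of at least 50% and at least 75% of replicates reaching 50%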;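 further: plate controls were DMSO neutral control for no effect and GW8510 at 10 µM for full effect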
Target sequence (Q00535 whole entry, looked up): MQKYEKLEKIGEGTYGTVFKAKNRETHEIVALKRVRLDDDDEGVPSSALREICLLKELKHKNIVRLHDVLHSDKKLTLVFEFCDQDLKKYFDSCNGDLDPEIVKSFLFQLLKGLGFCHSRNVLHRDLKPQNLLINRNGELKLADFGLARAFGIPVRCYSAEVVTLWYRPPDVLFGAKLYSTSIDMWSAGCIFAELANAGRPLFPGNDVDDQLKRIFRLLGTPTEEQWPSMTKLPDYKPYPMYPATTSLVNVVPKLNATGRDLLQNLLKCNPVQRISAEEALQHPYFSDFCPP
Target sequence (Q15078 whole entry, looked up): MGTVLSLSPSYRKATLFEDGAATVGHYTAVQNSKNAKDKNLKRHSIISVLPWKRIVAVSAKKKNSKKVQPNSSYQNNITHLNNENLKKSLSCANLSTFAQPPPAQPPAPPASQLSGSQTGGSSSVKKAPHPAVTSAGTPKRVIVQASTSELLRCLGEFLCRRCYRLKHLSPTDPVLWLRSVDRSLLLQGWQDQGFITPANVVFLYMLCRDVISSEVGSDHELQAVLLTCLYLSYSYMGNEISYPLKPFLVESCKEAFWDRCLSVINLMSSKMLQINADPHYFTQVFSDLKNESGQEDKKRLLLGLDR
PvdQ inh – blocks Pseudomonas aeruginosa PvdQ acylase activity | inhibition, % at 10 µM | 0.063% of 340,000 active | purified PvdQ acylase, fluorescence plate reader; in the data active means inhibition above about 30%, passing the limit was not always enough;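 further: 0% = vehicle neutral wells and 100% = reference inhibitor wells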
N-glyco inh – N-linked glycosylation inhibition; AID 588692; D54 ERlucT glycosylation luciferase reporter, 24 h; percent of 100 nM tunicamycin response; 0.23% of 360,000 active; reporter increase, % at 12.5 µM;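 active means mean luciferase reporter signal, scaled so untreated is 0 and the glycosylation-blocking control 100, at or above a set limit in every replicate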;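 further: luciferase carries N-glycosylation sites so blocking glycosylation raises the light; 0% = median of neutral control wells and 100% = median of 100 nM tunicamycin wells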
CAL PDZ FP-1 – blocks peptide binding to the human CAL PDZ domain; 0.92% of 300,000 active; Q9HD26; inhibition, % at 24.9 µM; purified CAL PDZ, TMR-peptide fluorescence polarization, 1 h;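 active means mean inhibition of at least 30% with at least half of replicates also reaching 30%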;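 further: 0% = DMSO neutral control and 100% = excess unlabeled competitor peptide PRC23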
Vif inh – blocks HIV Vif function | 0.35% of 340,000 active | HEK293T cells, Vif self-association by quenched fluorescence, imaging, 24 h | AID 602346 | inhibition, % at 7.49 µM; in the data active means inhibition above about 50%, passing the limit was not always enough
CAL PDZ FP-2 – human CAL PDZ-peptide interaction inhibition; inhibition, % at 20 µM; Q9HD26; AID 504414; 0.02% of 330,000 active; purified CAL PDZ, TMR-peptide fluorescence polarization, 1 h;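 active means highest replicate inhibition of at least 40%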;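 further: plate controls were DMSO neutral control wells for no effect and unlabeled competitor peptide control wells for full effect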
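Control set: unlabelled peptide and DMSO controls / Material: purified CerCALP PDZ construct / Timing: 1 h incubation at room temperature before polarization reading / Doses: 20 µM, one dose / Detection: fluorescence polarization (mP)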
* = called active by the depositor; x = no result given; + = active, no number.

SMILES	CDK5 inh	PvdQ inh	N-glyco inh	CAL PDZ FP-1	Vif inh	CAL PDZ FP-2
CCCNS(=O)(=O)c1cc(Cl)ccc1OC	4	-2	3	-1	-2	0
O=C(COC(=O)c1cc(Cl)ccc1[N+](=O)[O-])NC1CC1	0	-6	-1	-3	56*	-2
Cc1ccc(C2=NCCn3nc4cc([N+](=O)[O-])ccc4c32)cc1	1	19	1	-1	-3	-1
CCCN(CC(=O)Nc1cc(Cl)ccc1Cl)C(=O)c1ccccn1	1	-7	-1	6	16	-6
Cc1nnsc1C(=O)NC1CCCc2c1cnn2-c1ccc(C(C)(C)C)cc1 (stereo unspecified)	-2	-19	-2	60*	-18	-1
COc1ccc(NC(=O)COC(=O)C2CCN(S(=O)(=O)c3cccs3)CC2)cc1	0	-11	2	2	-3	-1
CC(C)(C)c1ccc(Nc2n[nH]c3ccccc23)cc1	x	x	-17	x	x	x
CN(C)S(=O)(=O)Oc1ccc(C(=O)Nc2cccc(C(F)(F)F)c2)cc1	0	-11	1	38*	-1	0
COc1ccc(/C(C#N)=C/c2cccnc2)cc1	2	74*	-1	x	-4	-5
CCOC(=O)CCn1c(=S)n(CCC(=O)OCC)c2ccccc21	2	9	1	55*	0	1
COc1ccc2c(c1)[C@@H]1[C@H](CO2)[C@H](c2ccccc2)[C@]2(C)C(=O)Nc3ccc(C)cc3C(=O)N12	0	-17	34*	0	-5	-1
COc1ccc(Cl)cc1C(=O)Nc1cccnc1	0	-7	3	x	53*	-1
COc1ccc(-c2c(-c3cc(OC)c(OC)c(OC)c3)noc2C)cn1	-1	6	30*	-2	5	-1
Cc1noc(C)c1CSCC(=O)OCC(=O)Nc1ccc(OC(F)(F)F)cc1	x	x	1	x	x	x
CCCNS(=O)(=O)c1ccc(OC)c(Cl)c1Cl	1	39*	1	-7	-15	0
O=C1[C@H]2[C@@H](c3ccc(F)cc3)N3C(=O)N(c4cccc(Cl)c4)C(=O)[C@@]3(Cc3ccc(Cl)cc3)[C@H]2C(=O)N1C1CCCCC1	-2	-11	2	-7	5	-2
CC(=O)Oc1ccc(N2C(=O)C3C(C2=O)C(C(=O)c2ccc(Cl)cc2)N2CCCC32)cc1 (stereo unspecified)	2	-6	10	27	-5	-3
O=[N+]([O-])c1ccc(N2CCSCC2)cc1	1	54*	2	-3	-8	-2
COc1ccccc1C(=O)NC(CCSC)C(=O)NC1CC1 (stereo unspecified)	1	-3	4	62*	x	-2
Cc1cc(C)cc(NC(=O)CSc2nc(=O)n(CCN3CCOCC3)c3c2CCCC3)c1	-2	-13	2	52*	-3	-1
C/C(=N\NC(=O)c1c(Cl)cnn1C)c1ccc(NC(=O)c2ccc(Br)o2)cc1	-2	-4	-3	2	5	-1
COc1ccc(CN2CCC(Oc3ccc(C(=O)N4CCCC4)cc3)CC2)c(F)c1	3	-5	-4	128*	-14	0
Cc1c(C(=O)C(=O)NCCCn2ccnc2)c2ccccc2n1C	0	-11	3	36*	-8	-1
c1ccc(-c2cnc(CSc3nnc4ccccn34)o2)cc1	0	-18	-8	57*	-10	0
CC(Sc1ncnc2sc(-c3ccccc3)cc12)C(=O)NCC1CCCO1 (stereo unspecified)	0	0	-12	-1	-3	-5
SMILES	CDK5 inh	PvdQ inh	N-glyco inh	CAL PDZ FP-1	Vif inh	CAL PDZ FP-2
COC(=O)c1cc(S(=O)(=O)N2CCN(c3ccccc3F)CC2)c[nH]1	0	-5	0	-4	17	-3
Cc1cccc(NC(=O)CSc2nc(=O)n(CCCN3CCOCC3)c3c2CCCC3)c1	0	-4	-1	48*	8	-1
CC(=O)Nc1ccc(-c2ccnc3c2CC(C(=O)NCCc2ccccc2)O3)cc1 (stereo unspecified)	x	x	-3	x	-4	x
CCN(CC)CCn1c(=S)[nH]c2ccccc2c1=O	-1	-1	1	-4	3	-2
Cc1ccc2nsnc2c1NC(=O)c1ccc(-c2cc(Cl)ccc2Cl)o1	1	-12	129*	-2	15	-1
O=C1Nc2ccccc2SC1=Cc1ccccc1	x	x	2	x	0	x
CCCC[C@@H]1C=C(C(=O)O)[C@H](c2ccc(Br)cc2)N1S(=O)(=O)c1ccc(C)cc1	2	11	3	-8	x	1
CC(=O)C(Cc1ccccc1)NC(=O)CCl (stereo unspecified)	0	0	2	1	-2	0
N#CCCN(C(=O)COC(=O)C1CCN(S(=O)(=O)c2ccccc2C(F)(F)F)CC1)c1ccccc1	-1	-13	-2	x	6	0
O=C(O)CSc1nnc(-c2cccc(S(=O)(=O)N3CCCCC3)c2)o1	0	5	0	x	5	0
COc1ccc(CN(CC(=O)NCc2ccccc2)C(=O)CCC(=O)Nc2ccccn2)cc1	0	-11	2	-3	25	-2
COCCSc1nnc(NC(=O)c2ccc(OC)c([N+](=O)[O-])c2)s1	-1	-3	1	53*	-2	1
CCCOC(=O)C(C)n1cnc2scc(-c3ccc(C)cc3)c2c1=O (stereo unspecified)	0	-5	2	-5	-3	-1
COC(=O)c1cc(C)ccc1OCc1ccc([N+](=O)[O-])cc1	0	-6	-1	x	82*	-1
O=C(NCC1CCCN(Cc2cccc(F)c2)C1)c1cccc2ccccc12 (stereo unspecified)	0	-3	-1	68*	-1	0
COc1ccc(-c2c(-c3ccc4c(c3)OCO4)noc2C)cn1	0	8	2	-2	-4	-1
S=c1nc(Cc2ccccc2)[nH]c2ccccc12	1	-15	6	-6	68*	0
Cn1nc(C(=O)Oc2cc(=O)n(C)c3ccccc23)c2ccccc2c1=O	3	-7	1	36*	x	1
